Laboratory results taken from ChEMBL document CHEMBL3124843, “Synthesis, cytostatic, antimicrobial, and anti-HCV activity of 6-substituted 7-(het)aryl-7-deazapurine ribonucleosides” (J Med Chem, 2014).
pEC50, pIC50: −log10 of the molar value. Activity calls are given as the source filed them. The rule behind the calls is not given here.

What was measured:
Hepatitis C virus [1] = test: Antiviral activity against Hepatitis C virus subtype 1b infected in human HuH7 cells; type: functional, organism-based, Hepacivirus hominis; details: genotype 1b, Huh-7
[2] = Cytostatic activity against human CEM-DNR-bulk cells after 72 hrs by MTT assay; type: functional, cell-based
Summary of the method: (§1)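 IC50 is the concentration that cuts cell growth by 50%, read by quantitative metabolic MTT staining after a 3-day treatment. The resistant sublines were made by raising the concentration of the cytotoxic drug step by step. CEM-DNR-bulk (daunorubicin-selected) stably overexpresses mrp-1. K562-TAX (paclitaxel-selected) expresses only mdr-1. HCT116p53−/− carries null p53 alleles. BJ and MRC-5 are nonmalignant fibroblasts.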

CCRF-CEM [3] = test: Cell cycle arrest in human CCRF-CEM cells assessed as accumulation at S phase at IC50 after 24 hrs by propidium iodide staining-based flow cytometric analysis (reference value: 44.8%); type: functional
BJ = test: Cytostatic activity against human BJ cells after 72 hrs by MTT assay; type: ADME, cell-based; summary of the method: as §1
[4] = Cytotoxicity against human HuH7 cells infected with Hepatitis C virus subtype 1b; type: cell-based, Huh-7
Staphylococcus aureus [5] = test: Antibacterial activity against methicillin-resistant Staphylococcus aureus MRSA 4591 after 24 hrs; type: functional, organism-based
HCT-116 [6] = test: Cytostatic activity against human HCT116 cells after 72 hrs by MTT assay; type: functional, cell-based; details: HCT-116, 72 h; summary of the method: as §1
CCRF-CEM [7] = test: Cell cycle arrest in human CCRF-CEM cells assessed as accumulation at G2/M phase at IC50 after 24 hrs by propidium iodide staining-based flow cytometric analysis (reference value: 14.2%); type: functional
Escherichia coli [8] = test: Antibacterial activity against multi-resistant Escherichia coli C/16702 after 24 hrs; type: functional, organism-based
Candida parapsilosis = test: Antifungal activity against Candida parapsilosis after 48 hrs; type: functional, organism-based
[9] = system: Staphylococcus haemolyticus; test: Antibacterial activity against methicillin-resistant Staphylococcus haemolyticus A/16568 after 24 hrs; type: functional, organism-based
Hepatitis C virus [10] = test: Antiviral activity against Hepatitis C virus subtype 2a infected in human HuH7 cells; type: functional, organism-based, Hepacivirus hominis; details: genotype 2a, Huh-7
K562 [11] = test: Cytostatic activity against paclitaxel-resistant human K562 cells after 72 hrs by MTT assay; type: functional, cell-based; details: K562, 72 h; summary of the method: as §1
A549 = test: Cytostatic activity against human A549 cells after 72 hrs by MTT assay; type: functional, cell-based; details: A549, 72 h; summary of the method: as §1
Candida tropicalis = test: Antifungal activity against Candida tropicalis after 48 hrs; type: functional, organism-based
[12] = Antiproliferative activity against human HeLaS3 cells after 72 hrs by XTT assay; type: functional, cell-based; details: HeLa S3, 72 h
Summary of the method: (§2)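 Antiproliferative test on HL-60 promyelocytic leukemia and HeLa S3 cervical carcinoma cells growing in liquid suspension.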

Candida albicans = test: Antifungal activity against Candida albicans after 48 hrs; type: functional, organism-based
CCRF-CEM [13] = test: Inhibition of RNA synthesis in human CCRF-CEM cells assessed as BrU-positive cells at IC50 after 24 hrs by propidium iodide staining-based flow cytometric analysis (reference value: 43.3%); type: functional; design: scale not given: the % may be the effect or the level left
Enterococcus faecalis = test: Antibacterial activity against Enterococcus faecalis CCM 4224 after 24 hrs; type: functional, organism-based
Escherichia coli [14] = test: Antibacterial activity against Escherichia coli CCM 3954 after 24 hrs; type: functional, organism-based
CCRF-CEM [15] = test: Inhibition of DNA synthesis in human CCRF-CEM cells assessed as BrdU-positive cells at IC50 after 24 hrs by propidium iodide staining-based flow cytometric analysis (reference value: 50.1%); type: functional; design: scale not given: the % may be the effect or the level left
K562 [16] = test: Cytostatic activity against human K562 cells after 72 hrs by MTT assay; type: functional, cell-based; details: K562, 72 h; summary of the method: as §1
Pichia kudriavzevii = test: Antifungal activity against Candida crusei after 48 hrs; type: functional, organism-based
CCRF-CEM [17] = test: Cell cycle arrest in human CCRF-CEM cells assessed as accumulation at sub-G1 phase at IC50 after 24 hrs by propidium iodide staining-based flow cytometric analysis (reference value: 9.6%); type: functional
Staphylococcus aureus [18] = test: Antibacterial activity against Staphylococcus aureus CCM 3953 after 24 hrs; type: functional, organism-based
Pseudomonas aeruginosa [19] = test: Antibacterial activity against multi-resistant Pseudomonas aeruginosa A/16575 after 24 hrs; type: functional, organism-based
CCRF-CEM [20] = test: Mitotic arrest in human CCRF-CEM cells assessed as pH3Ser10-positive cells at IC50 after 24 hrs by propidium iodide staining-based flow cytometric analysis (reference value: 1.4%); type: functional
CCRF-CEM [21] = test: Cell cycle arrest in human CCRF-CEM cells assessed as accumulation at G1 phase at IC50 after 24 hrs by propidium iodide staining-based flow cytometric analysis (reference value: 41%); type: functional
MRC5 = test: Cytostatic activity against human MRC5 cells after 72 hrs by MTT assay; type: ADME, cell-based; details: MRC5, 72 h; summary of the method: as §1
CCRF-CEM [22] = test: Cytostatic activity against human CCRF-CEM cells after 72 hrs by MTT assay; type: functional, cell-based; summary of the method: as §1
Pseudomonas aeruginosa [23] = test: Antibacterial activity against Pseudomonas aeruginosa CCM 3955 after 24 hrs; type: functional, organism-based
[24] = Cytotoxicity against human HuH7 cells infected with Hepatitis C virus subtype 2a; type: cell-based, Huh-7
HL-60 = test: Antiproliferative activity against human HL60 cells after 72 hrs by XTT assay; type: functional, cell-based; details: HL-60, 72 h; summary of the method: as §2
HCT-116 [25] = test: Cytostatic activity against p53-deficient human HCT116 cells after 72 hrs by MTT assay; type: functional, cell-based; details: HCT-116, 72 h; summary of the method: as §1
HepG2 = test: Antiproliferative activity against human HepG2 cells after 72 hrs by XTT assay; type: functional, cell-based; details: HepG2, 72 h

Compound	pEC50 (Hepatitis C virus [1])	pIC50 [2]	pIC50 (BJ)	CC50 [4] [nM]	Activity (Staphylococcus aureus [5])	pIC50 (HCT-116 [6])	Activity (CCRF-CEM [7]) [%]	Activity (Escherichia coli [8])	Activity (Candida parapsilosis)	Activity [9]	pEC50 (Hepatitis C virus [10])	pIC50 (K562 [11])	pIC50 (A549)	Activity (Candida tropicalis)	pIC50 [12]	Activity (Candida albicans)	Activity (CCRF-CEM [13]) [%]	Activity (Enterococcus faecalis)	Activity (Escherichia coli [14])	pIC50 (K562 [16])	also measured
Nc1ncnc2c1c(-c1cccs1)cn2[C@@H]1O[C@H](CO)[C@@H](O)[C@H]1O	< 4.36	6.77	4.18	> 44000	inactive	8.00	10.1	inactive	inactive	inactive	< 4.36	7.70	7.40	inactive	7.70	inactive	15.2	inactive	inactive	7.52	Activity (CCRF-CEM [3]): 39.2%; Activity (CCRF-CEM [15]): 52.4%; Activity (Pichia kudriavzevii): inactive; Activity (CCRF-CEM [17]): 18.6%; Activity (Staphylococcus aureus [18]): inactive; Activity (Pseudomonas aeruginosa [19]): inactive; Activity (CCRF-CEM [20]): 1.4%; Activity (CCRF-CEM [21]): 50.6%; pIC50 (MRC5): 4.40; pIC50 (CCRF-CEM [22]): 7.70; Activity (Pseudomonas aeruginosa [23]): inactive; CC50 [24]: > 44000 nM
COc1ncnc2c1c(-c1cccs1)cn2[C@@H]1O[C@H](CO)[C@@H](O)[C@H]1O	5.97	4.92	4.20	> 44000	inactive	7.10	9.8	inactive	inactive	inactive	< 4.36	5.21	5.31	inactive	5.75	inactive	0.1	inactive	inactive	7.15	pIC50 (HL-60): 7.10; pIC50 (HCT-116 [25]): 6.36; pIC50 (HepG2): 4.86; Activity (Pichia kudriavzevii): inactive; Activity (CCRF-CEM [17]): 7.5%; Activity (Staphylococcus aureus [18]): inactive; Activity (Pseudomonas aeruginosa [19]): inactive; Activity (CCRF-CEM [20]): 1.1%; pIC50 (MRC5): 4.36; pIC50 (CCRF-CEM [22]): 7.05; Activity (Pseudomonas aeruginosa [23]): inactive; CC50 [24]: > 44000 nM
